The text below walks through data of ChEMBL document CHEMBL1649420, “Identifying chelators for metalloprotein inhibitors using a fragment-based approach” (J Med Chem, 2011).

Test [1] addresses T1, Polyunsaturated fatty acid 5-lipoxygenase (Homo sapiens) (UniProt P09917).
T1 sequence (whole entry): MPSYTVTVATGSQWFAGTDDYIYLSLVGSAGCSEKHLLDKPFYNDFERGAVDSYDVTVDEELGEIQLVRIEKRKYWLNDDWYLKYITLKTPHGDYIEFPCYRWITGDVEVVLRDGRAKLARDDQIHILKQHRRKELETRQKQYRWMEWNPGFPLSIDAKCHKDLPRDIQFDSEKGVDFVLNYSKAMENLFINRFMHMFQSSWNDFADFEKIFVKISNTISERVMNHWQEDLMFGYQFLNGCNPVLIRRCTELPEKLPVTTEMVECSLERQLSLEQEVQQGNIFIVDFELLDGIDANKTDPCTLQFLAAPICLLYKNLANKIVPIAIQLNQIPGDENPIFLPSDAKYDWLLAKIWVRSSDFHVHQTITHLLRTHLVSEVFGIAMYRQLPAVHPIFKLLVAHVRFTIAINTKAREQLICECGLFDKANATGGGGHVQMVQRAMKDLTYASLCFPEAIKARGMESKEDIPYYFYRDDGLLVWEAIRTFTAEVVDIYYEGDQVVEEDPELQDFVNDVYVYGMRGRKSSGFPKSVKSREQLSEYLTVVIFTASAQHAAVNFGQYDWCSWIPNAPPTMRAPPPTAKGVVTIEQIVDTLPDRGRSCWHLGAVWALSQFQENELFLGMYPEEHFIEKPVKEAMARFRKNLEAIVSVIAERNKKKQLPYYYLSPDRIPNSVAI
The test can be described thus: Inhibition of human recombinant 5-lipoxygenase at 1 mM after 10 mins by fluorescence assay.

In test [2] the target is T2, Interstitial collagenase (Homo sapiens) (UniProt P03956).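 Note: recombinant human enzyme, with inhibition measured after 30 min.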
T2 sequence (whole entry): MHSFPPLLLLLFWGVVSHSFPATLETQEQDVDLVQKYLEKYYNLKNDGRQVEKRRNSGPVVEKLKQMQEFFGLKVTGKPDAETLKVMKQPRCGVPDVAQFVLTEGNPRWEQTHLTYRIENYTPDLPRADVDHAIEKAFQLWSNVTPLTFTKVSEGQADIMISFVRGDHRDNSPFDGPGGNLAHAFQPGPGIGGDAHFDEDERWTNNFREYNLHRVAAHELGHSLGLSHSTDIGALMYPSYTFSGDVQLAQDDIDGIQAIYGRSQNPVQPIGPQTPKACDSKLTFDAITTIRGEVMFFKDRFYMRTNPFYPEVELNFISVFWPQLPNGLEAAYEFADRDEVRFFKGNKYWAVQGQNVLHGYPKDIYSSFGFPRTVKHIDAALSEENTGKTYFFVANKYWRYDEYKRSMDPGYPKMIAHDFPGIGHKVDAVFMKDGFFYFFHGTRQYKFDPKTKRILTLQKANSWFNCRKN
The settings on record: at 1 mM.

The target of test [3] is 72 kDa type IV collagenase (Homo sapiens, UniProt P08253). In words: Inhibition of human recombinant MMP2 after 30 mins. The method in brief:
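Enzyme (1.16 U) preincubated 30 min at 37 °C with fragment in 50 mM HEPES, 10 mM CaCl2, 0.05% Brij-35, pH 7.5. Fluorogenic Mca peptide substrate (4 μM final) then added. Rate of fluorescence increase compared with no-inhibitor control (100%). Single-point 25 μM final for the 8-hydroxyquinoline sublibrary. IC50 fitted to dose-response curves from serial dilutions of DMSO stocks.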

72 kDa type IV collagenase, sequence (P08253 whole entry, the tested form may be a part): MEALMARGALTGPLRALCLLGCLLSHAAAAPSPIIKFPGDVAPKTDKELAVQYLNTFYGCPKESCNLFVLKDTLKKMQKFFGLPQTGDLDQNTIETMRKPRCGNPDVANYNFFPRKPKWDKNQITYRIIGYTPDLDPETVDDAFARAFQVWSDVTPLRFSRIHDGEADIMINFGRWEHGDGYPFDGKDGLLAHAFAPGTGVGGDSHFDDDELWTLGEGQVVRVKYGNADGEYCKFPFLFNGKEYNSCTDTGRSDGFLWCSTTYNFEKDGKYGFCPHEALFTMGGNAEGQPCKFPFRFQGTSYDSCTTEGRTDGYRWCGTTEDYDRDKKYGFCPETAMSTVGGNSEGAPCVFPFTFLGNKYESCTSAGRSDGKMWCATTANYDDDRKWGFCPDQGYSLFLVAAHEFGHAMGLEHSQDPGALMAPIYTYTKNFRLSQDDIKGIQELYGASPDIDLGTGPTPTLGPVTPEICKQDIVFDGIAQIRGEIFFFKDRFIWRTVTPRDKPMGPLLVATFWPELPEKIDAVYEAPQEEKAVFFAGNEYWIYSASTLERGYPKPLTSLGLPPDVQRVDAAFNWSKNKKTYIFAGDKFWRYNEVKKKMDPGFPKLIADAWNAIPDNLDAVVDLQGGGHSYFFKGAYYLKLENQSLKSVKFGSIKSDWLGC

For `Nc1ccc(C(=O)O)c(O)c1`, the values for the inhibition in test [1] and in test [2] were 60% and -7%, respectively.

For `Cc1ccc(S(N)(=O)=O)cc1`, the inhibition (usually the drop in the measured response relative to a control, in per cent) in test [1] was found to be 25%; in test [2], 11%.

On to `CC(=O)C(C)C(C)=O`, for which the inhibition in test [1] was determined as 64%; in test [2], 10%.

As to `O=c1cccccc1O` [TROPOLONE], the inhibition is -3% in test [1] and 100% in test [2]. Moreover, the half-maximal inhibitory concentration (IC50) (as a rule, the concentration needed to halve the response being measured) in test [3] was found to be 146 µM.

Take `O=C(O)c1nccc2ccccc12`: the values for the inhibition in test [1] and in test [2] were 18% and 32%, respectively.

With `Cc1cc(=O)c(O)co1`, the results for the inhibition in test [1] and in test [2] were 80% and 37%, respectively.

As to `CC(=O)C1CCCC1=O` (stereo not drawn), the inhibition in test [1] came to 79%; in test [2], 38%.

Take `O=C(O)c1ccc(F)cc1O`: the inhibition in test [1] amounted to 31%; in test [2] it was 14%.

In the case of `O=C(O)c1ccccn1`, the figures for the inhibition in test [1] and in test [2] were 16% and 3%, respectively.

For `O=C(O)c1ccc(C(=O)O)nc1`, the inhibition in test [1] was found to be 31%; in test [2], 0%.

Consider `Cn1cccc(O)c1=O`, for which the inhibition in test [1] turned out to be 88%; in test [2], 17%.

`CCn1ccc(=O)c(O)c1C`: the inhibition in test [1] turned out to be 80%; in test [2], 19%.

As to `O=C(O)c1cccc(C(=O)O)n1`, the inhibition stood at 31% in test [1] and 7% in test [2].

In the case of `Nc1[nH]cnc2ncnc1-2`, the inhibition in test [1] is 9%; in test [2], 17%.

On to `CCCCc1ccc(C(=O)O)nc1`, for which the results for the inhibition in test [1] and in test [2] were 23% and 58%, respectively.

Take `Cc1cc(=O)c(O)c(CCl)o1`: the figures for the inhibition in test [1] and in test [2] were 72% and 53%, respectively.

For the molecule `Nc1cc(=O)nc(N)[nH]1`, the inhibition in test [1] was determined as 65%; in test [2] it was 3%.

For the molecule `O=c1occcc1O`, the inhibition in test [1] is 77%; in test [2] it was 74%.

As to `Cc1cccc(C(=O)O)c1O`, the inhibition was determined as 22% in test [1] and 10% in test [2].

For the molecule `O=C(O)c1ccccc1O`, the inhibition in test [1] was 20%; in test [2], -1%.

With `Cc1cc(O)nc(C)n1`, the inhibition in test [1] stood at 26%; in test [2], 10%.

For `c1ccc(CNCc2ccccn2)nc1`, the inhibition was determined as 29% in test [1] and 73% in test [2].

As for `Cc1ccc(O)c(C(=O)O)c1`, the inhibition in test [1] turned out to be 17%; in test [2], 28%.

For the molecule `O=c1ccocc1O`, the figures for the inhibition in test [1] and in test [2] were 81% and 48%, respectively.

Regarding `Cc1cc(O)nc(O)n1`, the values for the inhibition in test [1] and in test [2] were 24% and 13%, respectively.

In the case of `O=C(O)c1cccc(O)c1O`, the inhibition in test [1] was 80%; in test [2] it was 17%.

For the molecule `O=C(O)c1cc(F)ccc1O`, the values for the inhibition in test [1] and in test [2] were 49% and -7%, respectively.

On to `Cc1occ(O)c(=O)c1C(=O)O`, for which the figures for the inhibition in test [1] and in test [2] were 80% and 60%, respectively.

As for `C1CNCCNCCN1`, the values for the inhibition in test [1] and in test [2] were 25% and 105%, respectively.

Consider `[O-][n+]1cccc2cccc(O)c21`, for which the inhibition in test [1] worked out at 66%; in test [2], 70%.

Turning to `Cc1nc(O)nc(O)c1C`, the inhibition in test [1] amounted to 33%; in test [2], 11%.

For `O=c1cc(CCl)occ1O`, the values for the inhibition in test [1] and in test [2] were 87% and 67%, respectively.

On to `Oc1ncccn1`, for which the values for the inhibition in test [1] and in test [2] were 8% and 100%, respectively.

For `O=C(O)c1cccc(Br)n1`, the inhibition in test [1] was 29%; in test [2] it was 11%.

`O=C(O)c1cccc[n+]1[O-]`: the inhibition came to 31% in test [1] and 10% in test [2].

Regarding `O=C(O)c1ncccc1O`, the inhibition in test [1] was 17%; in test [2], 55%.
